Assay results: publication PMC8842656 (Journal of Experimental Pharmacology, 2022)
Read-outs that look alike come from different tables or passages of the source.

Assays:
[1] = humans, cited from earlier work
[2] = oral dose of 2g/kg; cited from earlier work
[3] = test system: LPS-induced experimental periodontal disease; conditions: rats, oral, 28 days, doses 0, 1, 5, 10 and 30 mg/kg; cited from earlier work
Sprague-Dawley (SD) rats [4] = test: 28-day toxicology evaluation within long-term PK study, oral gavage once daily; format: in vivo, rat; conditions: 100 mg/kg/day oral
In short: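 Male and female Sprague-Dawley rats, 6–8 weeks old (250–350 g), 3+3 per group, received 2% carboxymethylcellulose vehicle or test compound suspended in it at 100 mg/kg/day by oral gavage for 28 days. Adverse events, body weight and daily food intake were tracked. Terminal hematology and serum biochemistry, gross necropsy, and histopathology of heart, lungs, liver, kidney, spleen and colon followed. Two-tailed Student's t-test versus vehicle, p<0.05.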

[5] = Single dose pharmacokinetic study, oral gavage, blood by LC/MS/MS; format: in vivo, rat
In short: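 Two groups of 6 Sprague-Dawley rats (3 males and 3 females each), 6–8 weeks old, received a single oral gavage of test compound at 500 or 1000 mg/kg, suspended in 2% carboxymethylcellulose. Blood was drawn at 5, 10, 15, 30, 45 min and 1, 2, 4, 6, 24 h. Compound was measured by LC/MS/MS, and t1/2, Tmax and Cmax were derived from mean (n=6) profiles.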

[6] = 500 mg/kg oral and 20 mg/kg i.v., blood at 2 and 6 hours; cited from earlier work
Sprague-Dawley (SD) rats [7] = test: 5-day maximum tolerated dose; format: in vivo, rat
In short: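 Thirty Sprague-Dawley rats, 60–65 days old (276–300 g), viral-antibody free, formed 5 groups of 3 males and 3 females. They received 2% carboxymethylcellulose vehicle or test compound suspended in it at 50, 100, 500 or 1000 mg/kg/day by oral gavage once daily for 5 days. Mortality, body weight and food intake were monitored. Terminal hematology, clinical chemistry and necropsy followed, with control and high-dose organs sectioned. Two-tailed Student's t-test, p<0.05.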

Long-term = format: in vivo, rat; conditions: 100 mg/kg/day oral, day 28
In short: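 Sprague-Dawley rats (3 males and 3 females) were dosed with test compound by oral gavage at 100 mg/kg/day for 28 days, suspended in 2% carboxymethylcellulose. On day 28 the animals were anesthetized and blood was sampled from 5 min to 24 h after dosing. Compound was quantified by LC/MS/MS, and Cmax and Tmax were taken from the mean (n=6) concentration-time profile.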

[8] = 28-Day PK Study, compared to placebo-treated controls
[9] = 50-1000 mg/kg/day oral, 5 days, both sexes

## COc1cc(C=CC(=O)CC(=O)C=Cc2ccc(O)c(OC)c2)ccc1O [curcumin, 1,7-bis-(4-hydroxy-3-methoxyphenyl)-1,6-heptadiene-3,5-dione]
[1]; oral dose of 10 g/kg
  Cmax in serum: 50.5 ng/mL
  Time of Cmax: 4 h
[1]; oral dose of 12 g/kg
  Cmax in serum: 57.6 ng/mL
  Time of Cmax: 2 h
[2]
  Cmax: 1350 ± 230 ng/mL
  Time of Cmax: 0.75 h

## O=C(/C=C/c1ccc(O)cc1)C(C(=O)/C=C/c1ccc(O)cc1)C(=O)Nc1ccccc1 [CMC2.24]
[3]
  Minimum effective dose to inhibit inflammation and alveolar bone resorption: 1 mg/kg/day
Sprague-Dawley (SD) rats [4]; 28 days
  Adverse events: no adverse events were reported
Sprague-Dawley (SD) rats [4]; 28 days, both sexes
  Mean body weight vs placebo treated controls: no significant differences
Sprague-Dawley (SD) rats [4]; [8]
  Hematological & Serological parameters: No change observed
  Histology of organs (Heart, Lungs, Spleen, Liver, Kidney, Colon): Normal Histology Observed
[5]; oral administration
  Serum half-life: 10 h
[5]; single oral dose 500 mg/kg
  Cmax in blood: 8 ng/mL
  Tmax: 0.75 h
[5]; single oral dose 1000 mg/kg
  Cmax in blood: 6.7 ng/mL
  Tmax: 0.75 h
[6]
  Bioavailability based on blood analysis: poor bioavailability
Sprague-Dawley (SD) rats [7]; [9]
  Daily food consumption and adverse events: no difference
  Mean body weight vs placebo treated controls: did not show significant differences
Sprague-Dawley (SD) rats [7]; oral, one week of treatment
  Highest dose found safe (MTD not demonstrated): ≥ 1000 mg/kg
Long-term
  Peak blood concentration (Cmax): 0.2 ng/mL
  Tmax: 4 h
